“And” between values parts separate entries of the source, which are not always exact repeats. Identical values can stand only once.
Legend:
Assay type in all cases: toxicity, cell-based
U2OS [1] = test: Incucyte cell viability with U2OS; conditions: human, 10 µM, compound concentration 10 uM; also: filed as whole numbers so only -1 and 0 and 1 occur
HEK-293T [2] = test: Incucyte cell viability with HEK293T; conditions: human, 10 µM, compound concentration 10 uM; also: filed as whole numbers so only -1 and 0 and 1 occur
Fibroblast [3] = test: Multiplex assay against human fibroblast; conditions: 10 µM, compound concentration 10 uM
Outline: (§1)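 Compound was added to live cells that had been stained at seeding with Hoechst33342, BioTracker Green Microtubule Cytoskeleton Dye, MitoTracker Red and Annexin V Alexa Fluor 680, and imaging followed on a CQ1 microscope at 37°C and 5% CO2. CellPathfinder machine-learning gating divided cells into Hoechst high-intensity objects or normal cells, normal cells into healthy, pyknosed or fragmented nuclei, and pyknosed cells into mitotic or apoptotic. Tubulin, mitochondrial-mass and membrane-permeability phenotypes are per cents of healthy-nucleus cells.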

Fibroblast [4] = test: Incucyte cell viability with human fibroblast; conditions: 10 µM, compound concentration 10 uM; also: filed as whole numbers so only -1 and 0 and 1 occur
U2OS [5] = test: Multiplex assay against U2OS; conditions: human, 10 µM, compound concentration 10 uM; outline: as §1
HEK-293T [6] = test: Multiplex assay against HEK293T; conditions: human, 10 µM, compound concentration 10 uM; outline: as §1
[7] = 6 h, replicate number 1, timepoint 6 hours
[8] = 12 h, replicate number 1, timepoint 12 hours
[9] = 18 h, replicate number 1, timepoint 18 hours
[10] = 24 h, replicate number 1, timepoint 24 hours

COc1cc(C)c(Sc2cnc(NC(=O)c3ccc(CNC(C)C(C)(C)C)cc3)s2)cc1C(=O)N1CCN(C(C)=O)CC1 (stereo not drawn)
Growth Rate (U2OS [1]; 0 h, replicate number 1, timepoint 0 hours): 0 | Growth Rate (U2OS [1]; [7]): 0 | Growth Rate (U2OS [1]; [8]): 0 | Growth Rate (U2OS [1]; [9]): 0 | Growth Rate (U2OS [1]; [10]): 0 | Growth Rate (HEK-293T [2]; [7]): 0 | Growth Rate (HEK-293T [2]; [8]): 0 | Growth Rate (HEK-293T [2]; [9]): 0 | Growth Rate (HEK-293T [2]; [10]): 0 | Population Apoptotic (%) (Fibroblast [3]; 12 h, replicate 1): 67% and 75% | Population Fragmented Nuclei (%) (Fibroblast [3]; 12 h, replicate 1): 22% and 35% | Population Healthy Nuclei (%) (Fibroblast [3]; 12 h, replicate 1): 60% and 50% | Population Hoechst High Intensity Objects (%) (Fibroblast [3]; 12 h, replicate 1): 12% | Population Membrane Permeable-Phenotype (%) (Fibroblast [3]; 12 h, replicate 1): 6% | Population Mitotic Cells (%) (Fibroblast [3]; 12 h, replicate 1): 32% and 25% | Population Normal (%) (Fibroblast [3]; 12 h, replicate 1): 87% | Population Pyknosed Nuclei (%) (Fibroblast [3]; 12 h, replicate 1): 14% | Population Tubulin-Different-Phenotype (%) (Fibroblast [3]; 12 h, replicate 1): 4% and 12% | Total Cell Count (Fibroblast [3]; 12 h, replicate 1): 276 and 186 | Population Apoptotic (%) (Fibroblast [3]; 12 h, replicate 2): 50% and 40% | Population Fragmented Nuclei (%) (Fibroblast [3]; 12 h, replicate 2): 46% and 56% | Population Healthy Nuclei (%) (Fibroblast [3]; 12 h, replicate 2): 38% and 33% | Population Hoechst High Intensity Objects (%) (Fibroblast [3]; 12 h, replicate 2): 29% and 43% | Population Membrane Permeable-Phenotype (%) (Fibroblast [3]; 12 h, replicate 2): 10% and 11% | Population Mitochondria Different-Phenotype (%) (Fibroblast [3]; 12 h, replicate 2): 10% and 27% | Population Mitotic Cells (%) (Fibroblast [3]; 12 h, replicate 2): 50% and 60% | Population Normal (%) (Fibroblast [3]; 12 h, replicate 2): 70% and 56% | Population Pyknosed Nuclei (%) (Fibroblast [3]; 12 h, replicate 2): 16% and 9% | Total Cell Count (Fibroblast [3]; 12 h, replicate 2): 71 and 94 | Population Apoptotic (%) (Fibroblast [3]; 24 h, replicate 1): 57% and 91% | Population Fragmented Nuclei (%) (Fibroblast [3]; 24 h, replicate 1): 18% and 31% | Population Healthy Nuclei (%) (Fibroblast [3]; 24 h, replicate 1): 69% and 53% | Population Hoechst High Intensity Objects (%) (Fibroblast [3]; 24 h, replicate 1): 17% and 13% | Population Membrane Permeable-Phenotype (%) (Fibroblast [3]; 24 h, replicate 1): 9% and 6% | Population Normal (%) (Fibroblast [3]; 24 h, replicate 1): 82% and 86% | Population Pyknosed Nuclei (%) (Fibroblast [3]; 24 h, replicate 1): 14% | Total Cell Count (Fibroblast [3]; 24 h, replicate 1): 264 and 192 | Population Apoptotic (%) (Fibroblast [3]; 24 h, replicate 2): 33% and 66% | Population Fragmented Nuclei (%) (Fibroblast [3]; 24 h, replicate 2): 46% and 54% | Population Healthy Nuclei (%) (Fibroblast [3]; 24 h, replicate 2): 42% and 33% | Population Hoechst High Intensity Objects (%) (Fibroblast [3]; 24 h, replicate 2): 23% and 42% | Population Membrane Permeable-Phenotype (%) (Fibroblast [3]; 24 h, replicate 2): 8% and 22% | Population Mitotic Cells (%) (Fibroblast [3]; 24 h, replicate 2): 66% and 33% | Population Normal (%) (Fibroblast [3]; 24 h, replicate 2): 76% and 57% | Population Pyknosed Nuclei (%) (Fibroblast [3]; 24 h, replicate 2): 11% | Total Cell Count (Fibroblast [3]; 24 h, replicate 2): 71 and 92 | Growth Rate (Fibroblast [4]; [7]): 0 | Growth Rate (Fibroblast [4]; [8]): 0 | Growth Rate (Fibroblast [4]; [9]): 0 | Growth Rate (Fibroblast [4]; [10]): 0 | Population Apoptotic (%) (U2OS [5]; 12 h, replicate 1): 33% and 44% | Population Fragmented Nuclei (%) (U2OS [5]; 12 h, replicate 1): 6% and 2% | Population Healthy Nuclei (%) (U2OS [5]; 12 h, replicate 1): 84% | Population Hoechst High Intensity Objects (%) (U2OS [5]; 12 h, replicate 1): 3% and 4% | Population Mitochondria Different-Phenotype (%) (U2OS [5]; 12 h, replicate 1): 12% and 33% | Population Mitotic Cells (%) (U2OS [5]; 12 h, replicate 1): 66% and 55% | Population Normal (%) (U2OS [5]; 12 h, replicate 1): 96% and 95% | Population Pyknosed Nuclei (%) (U2OS [5]; 12 h, replicate 1): 8% and 6% | Population Tubulin-Different-Phenotype (%) (U2OS [5]; 12 h, replicate 1): 32% | Total Cell Count (U2OS [5]; 12 h, replicate 1): 180 and 143 | Population Apoptotic (%) (U2OS [5]; 12 h, replicate 2): 0% | Population Fragmented Nuclei (%) (U2OS [5]; 12 h, replicate 2): 5% | Population Healthy Nuclei (%) (U2OS [5]; 12 h, replicate 2): 90% and 89% | Population Hoechst High Intensity Objects (%) (U2OS [5]; 12 h, replicate 2): 12% and 8% | Population Mitochondria Different-Phenotype (%) (U2OS [5]; 12 h, replicate 2): 16% and 15% | Population Mitotic Cells (%) (U2OS [5]; 12 h, replicate 2): 100% | Population Normal (%) (U2OS [5]; 12 h, replicate 2): 87% and 91% | Population Pyknosed Nuclei (%) (U2OS [5]; 12 h, replicate 2): 3% and 4% | Population Tubulin-Different-Phenotype (%) (U2OS [5]; 12 h, replicate 2): 24% and 19% | Total Cell Count (U2OS [5]; 12 h, replicate 2): 98 and 130 | Population Apoptotic (%) (U2OS [5]; 24 h, replicate 1): 78% and 28% | Population Fragmented Nuclei (%) (U2OS [5]; 24 h, replicate 1): 2% and 4% | Population Healthy Nuclei (%) (U2OS [5]; 24 h, replicate 1): 90% and 92% | Population Hoechst High Intensity Objects (%) (U2OS [5]; 24 h, replicate 1): 1% | Population Membrane Permeable-Phenotype (%) (U2OS [5]; 24 h, replicate 1): 7% | Population Mitochondria Different-Phenotype (%) (U2OS [5]; 24 h, replicate 1): 14% and 24% | Population Normal (%) (U2OS [5]; 24 h, replicate 1): 98% | Population Pyknosed Nuclei (%) (U2OS [5]; 24 h, replicate 1): 6% and 3% | Population Tubulin-Different-Phenotype (%) (U2OS [5]; 24 h, replicate 1): 18% and 34% | Total Cell Count (U2OS [5]; 24 h, replicate 1): 222 and 212 | Population Apoptotic (%) (U2OS [5]; 24 h, replicate 2): 18% and 40% | Population Fragmented Nuclei (%) (U2OS [5]; 24 h, replicate 2): 3% and 7% | Population Healthy Nuclei (%) (U2OS [5]; 24 h, replicate 2): 80% and 89% | Population Hoechst High Intensity Objects (%) (U2OS [5]; 24 h, replicate 2): 10% and 7% | Population Membrane Permeable-Phenotype (%) (U2OS [5]; 24 h, replicate 2): 15% and 5% | Population Mitochondria Different-Phenotype (%) (U2OS [5]; 24 h, replicate 2): 25% and 33% | Population Mitotic Cells (%) (U2OS [5]; 24 h, replicate 2): 81% and 60% | Population Normal (%) (U2OS [5]; 24 h, replicate 2): 89% and 92% | Population Pyknosed Nuclei (%) (U2OS [5]; 24 h, replicate 2): 16% | Population Tubulin-Different-Phenotype (%) (U2OS [5]; 24 h, replicate 2): 15% and 28% | Total Cell Count (U2OS [5]; 24 h, replicate 2): 108 and 162 | Population Apoptotic (%) (HEK-293T [6]; 12 h, replicate 1): 22% and 18% | Population Fragmented Nuclei (%) (HEK-293T [6]; 12 h, replicate 1): 20% and 17% | Population Healthy Nuclei (%) (HEK-293T [6]; 12 h, replicate 1): 47% and 68% | Population Hoechst High Intensity Objects (%) (HEK-293T [6]; 12 h, replicate 1): 19% and 8% | Population Membrane Permeable-Phenotype (%) (HEK-293T [6]; 12 h, replicate 1): 6% and 3% | Population Mitotic Cells (%) (HEK-293T [6]; 12 h, replicate 1): 77% and 81% | Population Normal (%) (HEK-293T [6]; 12 h, replicate 1): 80% and 91% | Population Pyknosed Nuclei (%) (HEK-293T [6]; 12 h, replicate 1): 31% and 13% | Total Cell Count (HEK-293T [6]; 12 h, replicate 1): 653 and 686 | Population Fragmented Nuclei (%) (HEK-293T [6]; 12 h, replicate 2): 4% and 5% | Population Healthy Nuclei (%) (HEK-293T [6]; 12 h, replicate 2): 86% and 89% | Population Hoechst High Intensity Objects (%) (HEK-293T [6]; 12 h, replicate 2): 3% and 2% | Population Membrane Permeable-Phenotype (%) (HEK-293T [6]; 12 h, replicate 2): 1% | Population Mitochondria Different-Phenotype (%) (HEK-293T [6]; 12 h, replicate 2): 22% and 9% | Population Mitotic Cells (%) (HEK-293T [6]; 12 h, replicate 2): 85% and 95% | Population Normal (%) (HEK-293T [6]; 12 h, replicate 2): 96% and 97% | Population Pyknosed Nuclei (%) (HEK-293T [6]; 12 h, replicate 2): 9% and 4% | Total Cell Count (HEK-293T [6]; 12 h, replicate 2): 1194 and 1652 | Population Apoptotic (%) (HEK-293T [6]; 24 h, replicate 1): 28% and 21% | Population Fragmented Nuclei (%) (HEK-293T [6]; 24 h, replicate 1): 19% and 13% | Population Healthy Nuclei (%) (HEK-293T [6]; 24 h, replicate 1): 65% and 78% | Population Hoechst High Intensity Objects (%) (HEK-293T [6]; 24 h, replicate 1): 14% and 6% | Population Membrane Permeable-Phenotype (%) (HEK-293T [6]; 24 h, replicate 1): 10% and 6% | Population Mitotic Cells (%) (HEK-293T [6]; 24 h, replicate 1): 71% and 78% | Population Normal (%) (HEK-293T [6]; 24 h, replicate 1): 85% and 93% | Population Pyknosed Nuclei (%) (HEK-293T [6]; 24 h, replicate 1): 14% and 7% | Total Cell Count (HEK-293T [6]; 24 h, replicate 1): 664 and 754 | Population Apoptotic (%) (HEK-293T [6]; 24 h, replicate 2): 7% and 4% | Population Fragmented Nuclei (%) (HEK-293T [6]; 24 h, replicate 2): 15% and 22% | Population Healthy Nuclei (%) (HEK-293T [6]; 24 h, replicate 2): 81% and 74% | Population Hoechst High Intensity Objects (%) (HEK-293T [6]; 24 h, replicate 2): 3% | Population Membrane Permeable-Phenotype (%) (HEK-293T [6]; 24 h, replicate 2): 8% and 5% | Population Mitochondria Different-Phenotype (%) (HEK-293T [6]; 24 h, replicate 2): 5% and 2% | Population Mitotic Cells (%) (HEK-293T [6]; 24 h, replicate 2): 92% and 95% | Population Normal (%) (HEK-293T [6]; 24 h, replicate 2): 96% | Population Pyknosed Nuclei (%) (HEK-293T [6]; 24 h, replicate 2): 3% and 2% | Total Cell Count (HEK-293T [6]; 24 h, replicate 2): 2038 and 2847

Reference: ChEMBL document CHEMBL4689842, “EUbOPEN Chemogenomics Library wave 1” (2021)
